From PubChem BioAssay
Most compounds without a hit are left out; they make up all but 2% or so of the library.
DNMT1 block – human DNMT1 methyltransferase inhibitors, primary screen, biochemical, molecular beacon, fluorescence, HinP1I cleavage, uHTS. inhibition (reported as % activation of signal), % at 10 µM. 360,000 tested, 0.83% active; in the data active means inhibition above about 50%
LMPTP block – LMPTP phosphatase inhibitors, primary screen, biochemical, fluorescence intensity, uHTS; recombinant LMPTP-A, OMFP fluorogenic substrate; inhibition, % at 20 µM; 360,000 tested, 0.22% active;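 active means compounds that cut the enzyme signal by at least half of the control window in the single-dose screen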
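Material: LMPTP-A; amount: 0.625 nM enzyme; doses: single 20 µM dose; times: reaction 50 min, room temperature, dark; technique: fluorescence intensity of OMFP turnover product; benchmarks: no-enzyme and uninhibited controls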
CSN deneddyl inh – inhibitors of CSN-mediated cullin deneddylation, primary screen, biochemical, fluorescence polarization, uHTS; inhibition, % at 12.5 µM; Purified CSN, SCF-Nedd8-OG deneddylation; COP9 signalosome complex subunit 5 (Homo sapiens), Q92905; AID 651999, 2013; 360,000 tested, 0.38% active;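 active means pattern-corrected inhibition above about 35%, with an unprinted fluorescence ratio check between 0.5 and 1.5, limit read from the data, passing the limit was not always enough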
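Assay system: Purified human Csn5 enzyme expressed in HEK293T cells | Amount: Enzyme 0.24 nM | Measured by: Fluorescence polarization readout | Medium: Tris/NaCl/DTT buffer, pH 7.5 | Compound dosing: One concentration, 12.5 µM, 0.25% DMSO | Times: 90 min incubation of compound, enzyme and substrate at room temperature | Control set: no-enzyme wells high, enzyme-with-substrate wells low | Read-out: % inhibition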
STEP block – STEP phosphatase inhibitors, primary screen, biochemical, fluorescence intensity, uHTS; Tyrosine-protein phosphatase non-receptor type 5 (Homo sapiens), P54829; recombinant STEP, OMFP fluorogenic substrate; inhibition, % at 20 µM; 360,000 tested, 0.25% active;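 active means inhibition at 20 µM, scaled per plate between control wells, above about 37%, limit read from the data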
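System: STEP phosphatase, cell-free reaction; Buffer or medium: Bis-Tris pH 6.0 buffer with DTT, detergent; Incubation: 20 min at room temperature, dark; Measured by: fluorescence, 480/540 nm.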
Scp1 inh – Scp-1 phosphatase inhibitors, primary screen, biochemical, colorimetric, uHTS; 340,000 tested, 0.88% active; Recombinant Scp1, phosphopeptide, malachite green phosphate absorbance; Carboxy-terminal domain RNA polymerase II polypeptide A small phosphatase 1 (Homo …; AID 493091, 2011; inhibition, % at 20 µM;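 active means inhibition above about 50% at 20 µM, limit read from the data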
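Test system: SCP-1 phosphatase catalytic domain, residues 76-261; measured by: colorimetric phosphate reagent with accelerator and stabiliser, absorbance at 630 nm; timing: enzyme reaction 45 min at room temperature, colour 5 min, stabilisation 30 min; also added: Phosphorylated 17-residue peptide substrate; compound dosing: one concentration, 20 µM, with 1.0% DMSO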
SUMO1-SIM PPI – modulators of SUMO1 protein-protein interactions, primary screen, biochemical, uHTS | AID 602429, 2012 | SUMO1 binding to a labelled peptide, TR-FRET, 1 h | Small ubiquitin-related modifier 1 (Homo sapiens), P63165 | 360,000 tested, 0.33% active | inhibition, % at 20 µM; in the data active means inhibition above about 37%
Large screens that a line does not name were inactive.

CCOC(=O)CNS(=O)(=O)c1cc(-c2nn(C)c(=O)c3ccccc23)ccc1C	Scp1 inh 62
O=C(NCc1cccnc1)C(=O)N/N=C/c1ccc([N+](=O)[O-])cc1	none
CN1C(=O)C2C(c3ccc(N(C)C)cc3)NN(Cc3ccccc3)C2C1=O (stereo not drawn)	none
C=CCNc1nc(-c2cccs2)c(CC(=O)O)s1	none
O=C(O)c1ccc2c(c1)C(=O)N(c1cccc(C(=O)/C=C/c3ccccc3)c1)C2=O	CSN deneddyl inh 45
Cc1c(NS(=O)(=O)c2cccc(C(=O)NCc3ccc(Cl)cc3)c2)c(=O)n(-c2ccccc2)n1C	none
COc1ccc(Cc2nnc(NC(=O)c3cc(OC)c(OC)c(OC)c3)s2)cc1	none
COc1ccc(Cc2nnc(NC(=O)Cc3cccs3)s2)cc1OC	DNMT1 block 75, Scp1 inh 70
O=c1nc2s/c(=C\c3ccco3)c(=O)n2nc1Cc1ccc(F)cc1	Scp1 inh 77
N#Cc1ccc(CSc2nnc(NC(=O)c3ccc(=O)[nH]c3)s2)cc1	none
O=C(Nc1ccc(Cl)cc1)C1Cc2c(-c3ccccc3Oc3ccccc3)ccnc2O1 (stereo not drawn)	none (no result: Scp1 inh)
COc1ccc(C(=O)Nc2ccc(NC(=O)c3ccccc3)cc2)cc1S(=O)(=O)N1CCOCC1	none
O=C1Nc2ccc(Br)cc2/C1=N\N=C\C1=C(N2CCOCC2)C(=C/c2ccccc2)/CC1	Scp1 inh 64.5
COc1cccc(NC(=S)/C(=C(\[O-])c2cc(C)n(-c3ccccc3F)c2C)[n+]2ccc(N(C)C)cc2)c1	none
O=C(CCCCn1c(=O)[nH]c2ccsc2c1=O)NCc1ccc2c(c1)OCO2	none
CC(=O)OCC1=C(C(=O)O)N2C(=O)C(NC(=O)COc3ccc(F)cc3)C2SC1 (stereo not drawn)	Scp1 inh 54
Cc1ccc(C(=O)Nc2nnc(CC(=O)N/N=C/c3ccncc3)s2)cc1	none
CC1(C)OC(=O)C(=Cc2ccc(-c3ccc(S(N)(=O)=O)cc3)o2)C(=O)O1	none
CC1=NN(c2ccccc2)C(=O)C1(C)C	none
Cc1ccc(C(=O)Oc2oc(-c3ccccc3)nc2C=Nc2ccc(N(C)C)cc2)cc1	CSN deneddyl inh 47
O=C(CCS(=O)(=O)c1ccccc1)N1CCN(c2ccccc2)CC1	none
COC(=O)c1ccc2nc(C3CCCCC3)c(Cc3ccccc3)n2c1	none (no result: Scp1 inh)
O=C(O)C1Nc2c(C(=O)N3CCOCC3)cccc2C2C=CCC12 (stereo not drawn)	DNMT1 block 107.0, CSN deneddyl inh 35.3, Scp1 inh 50.6
Cc1ccc(OCC(=O)NCCCNC(=O)c2ccncc2)cc1C	none
COc1ccc(C(=O)Nc2ccc(-c3nnn(CC(=O)N4CCN(C(=O)c5ccco5)CC4)n3)cc2)cc1	CSN deneddyl inh 80
COc1cccc(C(=O)NC2CC3CCCC(C2)N3CC(=O)Nc2ccccc2)c1 (stereo not drawn)	CSN deneddyl inh 62
CC(C)C1Nc2ccc(C(=O)O)cc2C2C=CCC21 (stereo not drawn)	none
CCCOc1ccc(C(=O)NC(=S)N2CCN(c3ncc4c(=O)c(C(=O)O)cn(CC)c4n3)CC2)cc1	LMPTP block 70 (no result: Scp1 inh)
Cc1cc(N)ccc1N1CCCC1	DNMT1 block 83, LMPTP block 68
CC(=O)Nc1ccc(S(=O)(=O)Nc2nc3ccccc3nc2Nc2ccc3ccccc3c2)cc1	CSN deneddyl inh 45
CCn1cc(C(=O)O)c(=O)c2cc(F)c(N3CCN(C(=S)Nc4ccc(OC)cc4)CC3)cc21	LMPTP block 59
CC1=C(C(=O)N(C(C)C)C(C)C)CC(CC(=O)NCCCN(C)C)C(=O)N1CCCN1CCCC1=O (stereo not drawn)	none (no result: Scp1 inh)
Cc1ccc(NC(=O)CN2C(=O)N/C(=C/c3ccc(C)s3)C2=O)cc1	CSN deneddyl inh 58
Oc1cccc(/C=N/Nc2nn3cnnc3c3ccccc23)c1	SUMO1-SIM PPI 84.0
C#CCN(C[C@@H]1[C@@H](OC(=O)Nc2c(C)noc2C)[C@@H](OC(=O)Nc2c(C)noc2C)Cn2c(=O)n(CCCCCC)c(=O)n21)S(=O)(=O)c1ccc(C)cc1	none (no result: Scp1 inh)
O=C(Nc1nccs1)c1ccc(CSc2ccccc2)o1	LMPTP block 49
Cc1ccc(C(=O)Nc2nnc(CC(=O)N/N=C/c3ccc(O)c(O)c3)s2)cc1	SUMO1-SIM PPI 96
Cn1c(N)c(C(=O)COC(=O)COc2ccc(Br)cc2)c(=O)n(C)c1=O	SUMO1-SIM PPI 40.3
O=C(CSc1nnc2ccccn12)N1CCc2ccccc21	none
CC(=O)N1CCN(S(=O)(=O)c2ccc(C)cc2)C1C (stereo not drawn)	none
COc1ccc(-c2ccc3c(c2)S(=O)(=O)c2cccc(C(=O)NCCOc4ccccc4Cl)c2C3=O)cc1OC	CSN deneddyl inh 65
CC(C)[C@H](NC(=O)OCc1ccccc1)C(=O)OCC(=O)NCc1ccco1	Scp1 inh 59
Cc1cc(=O)oc2ccc(OCC(=O)NCc3ccco3)cc12	none
CCn1cc(C(=O)O)c(=O)c2cc(F)c(N3CCN(C(=S)NC(=O)c4ccccc4)CC3)cc21	LMPTP block 66
CCOC(=O)c1c(C)[nH]c(C(=O)OCC(=O)NCc2ccc(OC)c(OC)c2)c1C	none
O=C(OC(C(=O)NC1CCCCC1)c1ccc(C(F)(F)F)cc1)c1ccco1 (stereo not drawn)	none
CC(C)C(NC(=O)OCc1ccccc1)C(=O)OCC(=O)NCc1ccco1 (stereo not drawn)	none
O=C(CCl)Nc1ccccc1C(=O)Nc1ccc2c(c1)OCO2	none
CCOc1ccc(NC(=O)c2ccc(N)cc2)cc1	none
CCOC(=O)N1CCN(C(=O)CN(Cc2ccccc2)S(C)(=O)=O)CC1	none
CCOC(=O)C1=CCC(c2ccccc2)N(S(=O)(=O)c2ccccc2C)C1 (stereo not drawn)	CSN deneddyl inh 91.7 (no result: Scp1 inh)
Cc1ccc(SCCC(=O)NNC(=O)c2ccccc2F)cc1	none
Cc1cc(-c2cc(NC=O)c3ncc(-c4cccc(C(=O)NCCN(C)C)c4)n3c2)cc(C)c1O	SUMO1-SIM PPI 48 (no result: Scp1 inh)
